CSC inhib = cancer stem cell inhibition. AID 2717. inhibition, % at 7.5 µM. 300,000 tested, 1.1% active. cancer stem cell-like cells viability, luminescence; in the data active means inhibition above about 75%; tested in HMLE shEcad cells
Beta cell apopt = beta cell apoptosis inhibition. INS-1E cytokine-induced death, ATP luminescence, 48 h; percent of positive-control rescue, neutral wells zero. protection from apoptosis, % (test concentration not listed). 300,000 tested, 0.8% active. AID 435005;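 active means Every replicate reaches about 75%, or at least half do and their mean reaches it too, limit read from the data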;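 further: 0% = cytokine-treated negative control wells and 100% = positive control rescue; higher means more ATP so stronger rescue from cytokine killing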
MC4R antagonist = human MC4R antagonism in cAMP assay. P32245. MC4R-expressing cells, MTII-stimulated cAMP, LANCE TR-FRET. inhibition, % at 6.5 µM. 360,000 tested, 0.48% active;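 active means inhibition above its plate's cutoff, the mean of tested wells on that plate plus 3 SD, cut at about 29% in these data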;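 further: 0% = Melanotan II alone and 100% = Melanotan II plus saturating MCL0020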
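material = U2OS cells stably expressing human melanocortin 4 receptor (MC4R) | also added = Melanotan II challenge | dosing = single nominal compound dose of 6.5 µM | detection = TR-FRET with Eu-cAMP and labeled anti-cAMP, 671 nm | replication = singlicate | timing = compound 30 min, challenge 1 h, detection 1 h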
MC4R barr agon = human MC4R agonism via beta-arrestin; U2OS MC4R beta-arrestin complementation, luminescence; percent of melanotan II response, DMSO zero; activation, % at 8.9 µM; 360,000 tested, 0.98% active; AID 540308;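 active means activation above a per-plate cutoff, the mean activation of sample wells on that plate plus 3 SD, cut at about 8% in these data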
ANO1 activ = activates or potentiates the mouse TMEM16A chloride channel | Q8BHY3 | HEK293 TMEM16A/YFP-H148Q/I152L, iodide quench fluorescence; active compounds read low | B-score at 10 µM | 340,000 tested, 0.3% active | AID 623877;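 active means fluorescence-ratio B-score plate-corrected deviation score at least 3 library SD below zero, with starting fluorescence score within 5 deviations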;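 further: channel opened by trigger with iodide after compound preincubation; score built on the fluorescence ratio of max minus min over baseline; more negative score means more quench and so TMEM16A activation or potentiation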
Target sequence (Q8BHY3 whole entry, looked up): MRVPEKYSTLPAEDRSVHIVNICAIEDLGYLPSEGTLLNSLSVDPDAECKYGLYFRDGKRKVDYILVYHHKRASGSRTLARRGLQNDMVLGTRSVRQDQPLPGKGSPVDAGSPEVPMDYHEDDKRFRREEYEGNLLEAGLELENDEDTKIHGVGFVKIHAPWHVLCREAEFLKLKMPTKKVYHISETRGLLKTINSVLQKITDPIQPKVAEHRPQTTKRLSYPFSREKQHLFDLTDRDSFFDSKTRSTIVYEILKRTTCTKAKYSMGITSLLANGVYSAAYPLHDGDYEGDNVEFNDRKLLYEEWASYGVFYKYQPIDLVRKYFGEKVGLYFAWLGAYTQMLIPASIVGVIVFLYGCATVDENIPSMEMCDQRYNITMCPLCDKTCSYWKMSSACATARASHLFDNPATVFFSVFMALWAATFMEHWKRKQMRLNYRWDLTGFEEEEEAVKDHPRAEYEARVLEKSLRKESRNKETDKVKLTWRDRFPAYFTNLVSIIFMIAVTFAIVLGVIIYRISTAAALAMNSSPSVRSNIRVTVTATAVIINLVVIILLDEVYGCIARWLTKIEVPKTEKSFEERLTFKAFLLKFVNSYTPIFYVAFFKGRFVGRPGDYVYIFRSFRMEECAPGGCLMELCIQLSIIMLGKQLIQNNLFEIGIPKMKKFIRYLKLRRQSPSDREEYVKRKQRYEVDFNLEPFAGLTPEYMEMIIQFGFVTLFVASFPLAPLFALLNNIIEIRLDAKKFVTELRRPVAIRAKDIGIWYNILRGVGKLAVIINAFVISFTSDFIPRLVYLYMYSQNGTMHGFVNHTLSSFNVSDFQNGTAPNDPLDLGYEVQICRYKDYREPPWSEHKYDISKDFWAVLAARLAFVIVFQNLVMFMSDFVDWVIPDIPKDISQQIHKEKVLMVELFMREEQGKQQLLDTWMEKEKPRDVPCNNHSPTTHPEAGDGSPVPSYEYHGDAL
TMEM16A inh = blocks the mouse calcium-activated chloride channel TMEM16A; Q8BHY3; HEK293 TMEM16A/YFP iodide influx fluorescence, ionomycin; normalized B-score (activity score, 25-100; higher = stronger inhibition) at 10 µM; 310,000 tested, 1.2% active;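 active means ratio plate-corrected score three or more library SD toward inhibition, starting fluorescence score within five deviations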;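 further: score derived from kinetic fluorescence span divided by baseline fluorescence per well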
cAMP nonselect = U2OS forskolin cAMP inhibition counter-screen | shares compounds with MC4R antagonist | parental U2OS, LANCE TR-FRET | inhibition, % at 6.5 µM | 1,600 tested, 26% active | AID 602193;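 active means mean inhibition over triplicates above the low-control well mean plus 3 SD, set per campaign, cut at about 13% in these data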;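 further: signal is single emission at 671 nm which falls as cellular cAMP rises; 0% = forskolin-stimulated wells and 100% = buffer without forskolin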
MC4R cAMP antag = human MC4R cAMP antagonism confirmation. MC4R-expressing cells, MTII-stimulated cAMP, TR-FRET. inhibition, % at 6.5 µM. shares compounds with MC4R antagonist. 1,600 tested, 27% active; in the data active means inhibition above about 29%;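 further: 0% = agonist stimulated wells alone and 100% = agonist stimulated wells plus saturating reference antagonist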
An asterisk follows results filed as active; i = inactive; u = inconclusive; x = not tested or not shown; ! = not confirmed by another sample. Most compounds without a hit are left out; they make up all but 3.8% or so of the library.

SMILES | CSC inhib | Beta cell apopt | MC4R antagonist | MC4R barr agon | ANO1 activ | TMEM16A inh | cAMP nonselect | MC4R cAMP antag
Cc1onc(-c2ccccc2)c1-c1nnc(CN2CCN(S(=O)(=O)c3ccccc3)CC2)o1 | -2 | -9 | 6 | 1 | i | x | x | x
CC1=CC(=O)C(C(C)C)=C/C1=N/OS(=O)(=O)c1ccccc1 | u | 105* | 71* | 31* | -6.5* | 100* | 36* | 91*
NC(=O)c1sc(-c2ccsc2)cc1NS(=O)(=O)c1ccc(C(F)(F)F)cc1 | 79* | 13 | 9 | 2 | i | i | x | x
Cc1ccc(/C=C2\Sc3ccccc3C2=O)s1 | -12 | 2 | 4 | 0 | i | i | x | x
Cc1cccc(C)c1NC(=O)CNC(=O)c1ccc2ccccc2n1 | -15 | 0 | 3 | 0 | i | x | x | x
Cc1nc(-c2cccnc2)sc1C(=O)Nc1ccc(Cl)cc1 | -1 | 3 | 2 | -1 | i | i | x | x
O=C(Nc1ccccc1)C1=C[C@@H](c2ccc(C(F)(F)F)cc2)C[C@@H](OCc2ccc(CO)cc2)O1 | 79* | 12 | 0 | 0 | i | i | x | x
CCCCN(Cc1ccco1)C(=O)C1CCCN(c2ncnc3c2nc2n3CCCCC2)C1 (stereo unspecified) | -3 | 7 | 32* | 1 | i | i | -2 | 9
CC(C)CNC(=O)COC(=O)CNC(=O)c1cc(Cl)cc([N+](=O)[O-])c1 | -4 | 0 | 33* | -2 | i | i | 17* | 32*
c1ccc(C(c2ccccc2)c2noc(CN3CCN(C4CCCC4)CC3)n2)cc1 | 35 | -4 | 1 | 1 | i | i | x | x
C[C@H]1CN([C@@H](C)CO)C(=O)Cc2cc(NC(=O)Cn3cnnn3)ccc2O[C@H]1CN(C)Cc1ccncc1 | x | 4 | 4 | 0 | i | x | x | x
NC(Cc1ccc(C(F)(F)F)cc1)c1csc(Nc2nncc3ccccc23)n1 (stereo unspecified) | x | x | 35* | 2 | x | x | 21* | 0
C=CCc1ccc(OCC(O)CN2CCCCC2)c(OC)c1 (stereo unspecified) | -22 | 1 | 0 | -2 | i | i | x | x
CCOC(=O)N1CCN(CCC(=O)c2ccc(OC)cc2)CC1 | -2 | -15 | 33* | -4 | i | i | 10 | 22
CCOC(=O)c1c(C)c(C(=O)NCc2ccco2)c(C)n1C | -5 | -4 | -6 | 1 | i | i | x | x
NS(=O)(=O)c1cccc(NC(=O)c2cccc3c(Br)cccc23)c1 | -1 | -1 | 43* | 1 | i | i | 3 | 7
Cc1onc(-c2ccccc2)c1C(=O)NNC(=S)NC(=O)/C=C/c1ccccc1 | 7 | 28 | 2 | -5 | i | i | x | x
O=C(c1ccc(S(=O)(=O)N2CCCCC2)cc1)N(c1ccccn1)C1CCCCC1 | 14 | -1 | 32* | 0 | i | i | -6 | -2
CCCCN(C)C(=O)c1nc2ccccn2c1CN1CCN(C/C=C/c2ccccc2)CC1 | -10 | 4 | 35* | -1 | i | i | -3 | 4
CCN(CC)CCNC(=O)c1ccc(NC(=O)c2ccccc2-c2ccc(C(F)(F)F)cc2)cc1 | 14 | 5 | -2 | 0 | i | i | x | x
Cc1noc(C)c1CSCC(=O)Nc1ccccc1N1CCCC1 | x | x | 4 | -3 | i | x | x | x
CCCCn1c(=O)[nH]c(=O)c2c1nc(Cn1ncc(Cl)c(Cl)c1=O)n2CCC | -2 | 4 | -38 | -3 | i | i | x | x
NC(=O)c1nn(CC(=O)Nc2cccc(S(=O)(=O)N3CCCC3)c2)c(=O)c2ccccc12 | -7 | 8 | 2 | -1 | i | x | x | x
O=C(O)c1ccc(Nc2cc(Cl)c3nonc3c2[N+](=O)[O-])cc1 | -1 | -1 | -7 | -1 | i | i | x | x
OC(COCC1CC=CCC1)Cn1cnc2ccccc21 (stereo unspecified) | -6 | 2 | 0 | 0 | x | i | x | x
SMILES | CSC inhib | Beta cell apopt | MC4R antagonist | MC4R barr agon | ANO1 activ | TMEM16A inh | cAMP nonselect | MC4R cAMP antag
CCN(CC)c1ccc2cc(-c3nnc(-c4ccccc4)o3)c(=O)oc2c1 | -1 | 41 | 0 | -2 | i | i | x | x
Cc1ccc(S(=O)(=O)NCC(=O)OCc2nnc(-c3ccccc3)o2)cc1 | 6 | -1 | 30* | -2 | i | i | 13 | 20
CC(C)C1C(=O)N(Cc2cn(CC3CCCCC3)nn2)CCS(=O)(=O)N1Cc1ccc(-c2ccncc2)cc1 (stereo unspecified) | x | x | 9 | -3 | x | x | x | x
Cc1nc2c(C#N)c(C)[nH]n2c(=O)c1Cc1ccccc1 | 2 | -4 | 15 | -1 | i | i | x | x
CCCC(C(=O)NNC(=O)c1cc(C)oc1C)c1ccccc1 (stereo unspecified) | -4 | -2 | 1 | 0 | i | x | x | x
Cc1cccc(OCC(=O)Nc2ccc3c(c2)nc(CN2CCCCC2)n3C)c1 | 38 | -6 | 32* | 1 | i | i | -1 | -16
CCOc1cc(N2CCOCC2)c(OCC)cc1NC(=O)COC(=O)COc1ccc(C#N)cc1 | -1 | -2 | 31* | -2 | i | i | 10 | 15
O=c1c2ccccc2sc2ccccc12 | x | x | -1 | -1 | i | x | x | x
O=C(Cn1ncc(Cl)c(Cl)c1=O)N1CCN(S(=O)(=O)c2ccc3ccccc3c2)CC1 | 102* | 14 | 50* | -1 | i | i | 24* | 51*
Cc1cc(Sc2ncnc(N)c2[N+](=O)[O-])ncn1 | 37 | -41 | 38* | -1 | i | i | 16* | 36*
Cc1ccc(CN2CC(C(=O)Nc3cc(C)ccn3)CC2=O)cc1 (stereo unspecified) | -1 | -26 | 2 | 0 | i | i | x | x
O=C1CN(C(=O)CSc2nc(-c3ccc(Cl)cc3)cs2)c2ccccc2N1 | 3 | -4 | 31* | 2 | i | i | -4 | -18
CC(=O)c1sc(-c2ccccc2)cc1NS(=O)(=O)c1ccc(C)cc1 | 50 | 0 | 35* | 1 | i | i | 32* | 57*
Cc1cc(NC(=O)CN2C(=O)NC(c3ccccc3)(c3ccc(C)c(C)c3)C2=O)no1 (stereo unspecified) | x | 3 | 6 | 2 | i | x | x | x
C[C@@H]1CC=C[C@H]2[C@H]1C(=O)N(Cc1ccccc1)[C@H]2c1ccoc1 | 15 | -12 | 8 | -1 | i | i | x | x

High-throughput results (PubChem BioAssay)
